The values below come from ChEMBL document CHEMBL4118021, “Studies of TAK1-centered polypharmacology with novel covalent TAK1 inhibitors” (Bioorg Med Chem, 2017).

Common to all, as to assay type: cell-based
For assay [1], the target named is Cyclin-dependent kinase 2 (Homo sapiens) (UniProt P24941). The assay can be described thus: Inhibition of CDK2 in human SKCO1 cells at 1 uM after 4 hrs using biotin labeled DLKPQNLLINTEGAIK probe by mass-spectrometric analysis relative to control.
In assay [2] the target is Serine/threonine-protein kinase Chk2 (Homo sapiens) (UniProt O96017). The assay can be described thus: Inhibition of CHK2 in human SKCO1 cells at 1 uM after 4 hrs using biotin labeled DLKPENVLLSSQEEDCLIK probe by mass-spectrometric analysis relative to control.
Sequence of Serine/threonine-protein kinase Chk2 (Homo sapiens) (O96017 whole entry): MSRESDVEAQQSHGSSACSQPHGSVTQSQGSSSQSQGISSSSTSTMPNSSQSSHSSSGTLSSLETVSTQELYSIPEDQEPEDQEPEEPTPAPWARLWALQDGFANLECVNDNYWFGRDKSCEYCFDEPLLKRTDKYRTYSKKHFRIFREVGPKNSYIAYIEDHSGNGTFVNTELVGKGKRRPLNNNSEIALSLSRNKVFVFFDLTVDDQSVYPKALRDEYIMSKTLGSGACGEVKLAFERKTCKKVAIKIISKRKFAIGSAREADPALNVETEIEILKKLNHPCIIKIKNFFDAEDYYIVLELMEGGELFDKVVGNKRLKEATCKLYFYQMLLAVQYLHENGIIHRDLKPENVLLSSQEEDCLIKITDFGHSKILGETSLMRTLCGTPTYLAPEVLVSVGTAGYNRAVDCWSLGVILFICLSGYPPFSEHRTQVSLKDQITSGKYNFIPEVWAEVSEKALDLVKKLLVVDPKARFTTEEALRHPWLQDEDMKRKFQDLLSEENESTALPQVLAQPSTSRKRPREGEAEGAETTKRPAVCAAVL
For assay [3], the target named is Epidermal growth factor receptor (Homo sapiens) (UniProt P00533). The assay is described as follows: Inhibition of EGFR in human SKCO1 cells at 1 uM after 4 hrs using biotin labeled LLGAEEKEYHAEGGKVPIK probe by mass-spectrometric analysis relative to control.
Sequence of Epidermal growth factor receptor (Homo sapiens) (P00533 whole entry, the tested form may be a part): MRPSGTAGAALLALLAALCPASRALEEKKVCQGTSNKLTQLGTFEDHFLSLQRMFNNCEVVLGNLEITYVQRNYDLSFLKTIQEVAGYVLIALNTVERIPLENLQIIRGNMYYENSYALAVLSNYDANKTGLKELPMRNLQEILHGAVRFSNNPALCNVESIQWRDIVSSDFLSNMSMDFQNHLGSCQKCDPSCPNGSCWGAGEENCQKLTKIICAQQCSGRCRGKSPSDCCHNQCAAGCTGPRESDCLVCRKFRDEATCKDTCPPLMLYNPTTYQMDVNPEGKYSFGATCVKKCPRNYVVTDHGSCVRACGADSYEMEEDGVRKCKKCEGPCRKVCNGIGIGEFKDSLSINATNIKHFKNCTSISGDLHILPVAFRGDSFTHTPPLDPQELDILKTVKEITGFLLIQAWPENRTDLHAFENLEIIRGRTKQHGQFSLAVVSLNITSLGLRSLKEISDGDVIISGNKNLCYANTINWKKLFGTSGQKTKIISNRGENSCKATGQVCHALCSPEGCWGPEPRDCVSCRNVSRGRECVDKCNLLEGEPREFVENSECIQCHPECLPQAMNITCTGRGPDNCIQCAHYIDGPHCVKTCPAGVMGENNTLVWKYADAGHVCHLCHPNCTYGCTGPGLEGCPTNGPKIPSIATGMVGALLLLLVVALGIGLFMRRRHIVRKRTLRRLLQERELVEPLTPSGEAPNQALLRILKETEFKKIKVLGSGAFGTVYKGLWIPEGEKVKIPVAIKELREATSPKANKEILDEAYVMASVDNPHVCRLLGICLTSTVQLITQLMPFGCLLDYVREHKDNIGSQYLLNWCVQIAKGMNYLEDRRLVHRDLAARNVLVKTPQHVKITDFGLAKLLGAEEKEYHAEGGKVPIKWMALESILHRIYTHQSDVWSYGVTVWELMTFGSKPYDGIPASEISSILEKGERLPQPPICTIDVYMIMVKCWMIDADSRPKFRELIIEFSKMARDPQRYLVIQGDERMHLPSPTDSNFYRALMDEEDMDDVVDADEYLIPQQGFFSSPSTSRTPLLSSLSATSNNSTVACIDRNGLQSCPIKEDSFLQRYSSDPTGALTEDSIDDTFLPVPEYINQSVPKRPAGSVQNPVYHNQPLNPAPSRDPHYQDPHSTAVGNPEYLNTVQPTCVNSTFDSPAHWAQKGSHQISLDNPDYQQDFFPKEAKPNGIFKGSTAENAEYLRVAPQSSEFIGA
The target of assay [4] is eIF-2-alpha kinase GCN2 (Homo sapiens) (UniProt Q9P2K8). The assay can be described thus: Inhibition of GCN2 domain2 in human SKCO1 cells at 1 uM after 4 hrs using biotin labeled DLKPVNIFLDSDDHVK probe by mass-spectrometric analysis relative to control.
Sequence of eIF-2-alpha kinase GCN2 (Homo sapiens) (Q9P2K8 whole entry, the tested form may be a part): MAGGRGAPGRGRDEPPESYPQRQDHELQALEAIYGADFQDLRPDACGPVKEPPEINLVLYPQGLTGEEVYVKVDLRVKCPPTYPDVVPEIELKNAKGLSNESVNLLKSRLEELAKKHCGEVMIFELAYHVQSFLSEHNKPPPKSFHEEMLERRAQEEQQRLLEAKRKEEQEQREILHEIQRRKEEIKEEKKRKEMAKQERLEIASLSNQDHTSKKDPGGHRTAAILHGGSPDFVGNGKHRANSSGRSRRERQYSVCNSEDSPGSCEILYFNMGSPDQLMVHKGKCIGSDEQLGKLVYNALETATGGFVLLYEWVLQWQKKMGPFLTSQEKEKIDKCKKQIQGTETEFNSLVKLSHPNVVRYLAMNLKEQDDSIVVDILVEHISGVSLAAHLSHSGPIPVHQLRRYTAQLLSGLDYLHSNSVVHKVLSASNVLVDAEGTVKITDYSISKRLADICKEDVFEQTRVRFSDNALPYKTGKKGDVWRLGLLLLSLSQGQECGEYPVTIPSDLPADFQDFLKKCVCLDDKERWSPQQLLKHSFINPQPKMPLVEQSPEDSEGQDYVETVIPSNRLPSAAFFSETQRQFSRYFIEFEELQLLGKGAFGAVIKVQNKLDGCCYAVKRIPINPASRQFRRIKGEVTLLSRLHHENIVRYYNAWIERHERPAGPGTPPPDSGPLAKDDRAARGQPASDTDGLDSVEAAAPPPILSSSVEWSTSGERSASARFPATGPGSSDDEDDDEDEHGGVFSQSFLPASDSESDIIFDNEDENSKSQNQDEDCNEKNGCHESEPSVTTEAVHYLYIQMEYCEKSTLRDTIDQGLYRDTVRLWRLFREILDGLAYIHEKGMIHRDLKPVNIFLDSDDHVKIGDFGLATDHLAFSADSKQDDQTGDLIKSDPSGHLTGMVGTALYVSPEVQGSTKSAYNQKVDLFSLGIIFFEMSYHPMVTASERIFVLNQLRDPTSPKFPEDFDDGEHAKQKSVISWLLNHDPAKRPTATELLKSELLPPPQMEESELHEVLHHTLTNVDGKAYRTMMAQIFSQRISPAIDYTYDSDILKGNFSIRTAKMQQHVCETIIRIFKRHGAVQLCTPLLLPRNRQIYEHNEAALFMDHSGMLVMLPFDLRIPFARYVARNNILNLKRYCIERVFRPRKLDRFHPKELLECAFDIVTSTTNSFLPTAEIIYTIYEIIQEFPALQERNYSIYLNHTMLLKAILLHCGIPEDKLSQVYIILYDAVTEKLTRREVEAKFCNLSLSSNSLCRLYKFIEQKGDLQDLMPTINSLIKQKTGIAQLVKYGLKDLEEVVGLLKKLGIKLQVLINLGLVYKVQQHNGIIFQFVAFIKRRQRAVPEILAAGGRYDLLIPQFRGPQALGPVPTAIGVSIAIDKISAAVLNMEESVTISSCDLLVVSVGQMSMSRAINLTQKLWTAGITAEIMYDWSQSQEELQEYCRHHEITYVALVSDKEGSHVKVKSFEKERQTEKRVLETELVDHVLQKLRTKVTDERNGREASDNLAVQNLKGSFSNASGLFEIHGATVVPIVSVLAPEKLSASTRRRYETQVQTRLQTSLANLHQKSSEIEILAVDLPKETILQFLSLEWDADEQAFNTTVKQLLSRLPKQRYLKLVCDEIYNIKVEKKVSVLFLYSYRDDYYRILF
In assay [5] the target is T1, Serine/threonine-protein kinase LATS2 (Homo sapiens) (UniProt Q9NRM7).
T1 sequence (whole entry): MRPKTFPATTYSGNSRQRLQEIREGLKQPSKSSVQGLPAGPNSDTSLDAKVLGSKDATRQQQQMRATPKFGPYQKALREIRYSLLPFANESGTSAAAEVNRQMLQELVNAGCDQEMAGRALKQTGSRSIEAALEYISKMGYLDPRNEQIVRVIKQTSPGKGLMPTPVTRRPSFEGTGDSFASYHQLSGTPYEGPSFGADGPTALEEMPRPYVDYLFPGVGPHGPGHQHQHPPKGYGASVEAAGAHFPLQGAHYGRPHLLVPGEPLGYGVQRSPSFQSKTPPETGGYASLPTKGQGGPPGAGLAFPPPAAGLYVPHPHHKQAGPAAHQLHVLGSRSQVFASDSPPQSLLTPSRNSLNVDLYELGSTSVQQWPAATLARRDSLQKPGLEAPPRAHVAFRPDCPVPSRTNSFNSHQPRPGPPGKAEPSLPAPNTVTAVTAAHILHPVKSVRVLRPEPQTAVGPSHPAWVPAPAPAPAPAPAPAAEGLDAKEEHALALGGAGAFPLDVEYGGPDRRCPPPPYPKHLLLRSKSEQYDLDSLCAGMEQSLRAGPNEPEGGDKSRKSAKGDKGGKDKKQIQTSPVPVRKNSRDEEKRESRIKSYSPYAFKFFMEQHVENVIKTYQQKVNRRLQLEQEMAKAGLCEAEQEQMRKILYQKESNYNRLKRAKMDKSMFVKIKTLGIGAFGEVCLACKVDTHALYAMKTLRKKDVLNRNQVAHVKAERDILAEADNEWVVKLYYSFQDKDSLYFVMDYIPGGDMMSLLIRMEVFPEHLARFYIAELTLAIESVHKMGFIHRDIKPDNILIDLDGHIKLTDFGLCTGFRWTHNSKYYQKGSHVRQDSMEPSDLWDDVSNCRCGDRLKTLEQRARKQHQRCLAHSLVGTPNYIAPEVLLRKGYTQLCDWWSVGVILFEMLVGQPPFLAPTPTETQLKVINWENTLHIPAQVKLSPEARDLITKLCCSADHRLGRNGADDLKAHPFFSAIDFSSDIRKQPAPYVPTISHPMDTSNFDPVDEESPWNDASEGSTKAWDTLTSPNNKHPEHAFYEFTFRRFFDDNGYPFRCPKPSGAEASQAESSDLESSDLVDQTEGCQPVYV
The assay is described as follows: Inhibition of LATS2 in human SKCO1 cells at 1 uM after 4 hrs using biotin labeled DIKPDNILIDLDGHIK probe by mass-spectrometric analysis relative to control.

The target of assay [6] is Serine/threonine-protein kinase Nek4 (Homo sapiens) (UniProt P51957). The assay can be described thus: Inhibition of NEK4 in human SKCO1 cells at 1 uM after 4 hrs using biotin labeled DLKTQNVFLTR probe by mass-spectrometric analysis relative to control. The procedure, abridged: (§1)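 Live SK-CO-1 cells exposed to compound at 1 μM or DMSO for 4 h (KiNativ). Lysates then labeled with lysine-reactive ATP/ADP-biotin probe, and probe-labeled kinase peptides quantified by mass spectrometry. Percent inhibition of probe-dependent recovery calculated relative to DMSO-treated cells.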
Sequence of Serine/threonine-protein kinase Nek4 (Homo sapiens) (P51957 whole entry, looked up): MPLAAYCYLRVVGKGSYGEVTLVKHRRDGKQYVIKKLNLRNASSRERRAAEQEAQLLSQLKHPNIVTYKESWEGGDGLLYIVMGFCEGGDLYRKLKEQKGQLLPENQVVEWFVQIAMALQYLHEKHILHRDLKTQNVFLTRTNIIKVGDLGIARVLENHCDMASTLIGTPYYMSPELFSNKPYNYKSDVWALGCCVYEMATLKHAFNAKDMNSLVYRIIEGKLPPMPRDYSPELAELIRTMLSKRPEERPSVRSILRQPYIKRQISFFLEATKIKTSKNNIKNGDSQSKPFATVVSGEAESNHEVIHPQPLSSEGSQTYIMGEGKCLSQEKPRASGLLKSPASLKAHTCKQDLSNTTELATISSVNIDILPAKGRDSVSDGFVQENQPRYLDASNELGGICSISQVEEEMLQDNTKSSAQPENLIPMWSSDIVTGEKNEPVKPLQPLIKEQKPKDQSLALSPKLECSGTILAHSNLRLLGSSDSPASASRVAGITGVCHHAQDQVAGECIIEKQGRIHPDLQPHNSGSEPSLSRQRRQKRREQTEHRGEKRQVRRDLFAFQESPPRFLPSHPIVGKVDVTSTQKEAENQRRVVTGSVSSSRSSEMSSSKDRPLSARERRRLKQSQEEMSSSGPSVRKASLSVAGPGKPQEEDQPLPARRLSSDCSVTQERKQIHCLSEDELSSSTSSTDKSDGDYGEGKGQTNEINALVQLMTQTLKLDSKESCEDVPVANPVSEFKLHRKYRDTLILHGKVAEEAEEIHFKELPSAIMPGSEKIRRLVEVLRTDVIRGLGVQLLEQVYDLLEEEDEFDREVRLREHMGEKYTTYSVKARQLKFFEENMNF

In assay [7] the target is Cyclin-dependent kinase 18 (Homo sapiens) (UniProt Q07002). The assay can be described thus: Inhibition of PCTAIRE3 in human SKCO1 cells at 1 uM after 4 hrs using biotin labeled DLKPQNLLINER probe by mass-spectrometric analysis relative to control. An outline of the steps: as §1
Sequence of Cyclin-dependent kinase 18 (Homo sapiens) (Q07002 whole entry): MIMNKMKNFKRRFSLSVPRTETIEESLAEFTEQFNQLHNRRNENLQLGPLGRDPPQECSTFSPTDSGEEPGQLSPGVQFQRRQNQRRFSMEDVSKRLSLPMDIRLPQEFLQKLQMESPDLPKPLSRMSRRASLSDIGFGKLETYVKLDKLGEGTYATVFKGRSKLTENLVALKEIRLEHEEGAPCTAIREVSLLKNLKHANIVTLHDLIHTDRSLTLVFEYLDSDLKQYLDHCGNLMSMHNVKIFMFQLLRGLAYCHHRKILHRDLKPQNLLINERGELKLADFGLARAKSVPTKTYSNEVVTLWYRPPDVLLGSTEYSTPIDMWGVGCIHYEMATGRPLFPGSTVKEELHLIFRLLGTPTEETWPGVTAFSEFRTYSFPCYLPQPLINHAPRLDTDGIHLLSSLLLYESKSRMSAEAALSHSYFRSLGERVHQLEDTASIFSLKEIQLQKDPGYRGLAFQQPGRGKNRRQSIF
Assay [8] addresses T2, Serine/threonine-protein kinase TAO1 (Homo sapiens) (UniProt Q7L7X3).
T2 sequence (whole entry): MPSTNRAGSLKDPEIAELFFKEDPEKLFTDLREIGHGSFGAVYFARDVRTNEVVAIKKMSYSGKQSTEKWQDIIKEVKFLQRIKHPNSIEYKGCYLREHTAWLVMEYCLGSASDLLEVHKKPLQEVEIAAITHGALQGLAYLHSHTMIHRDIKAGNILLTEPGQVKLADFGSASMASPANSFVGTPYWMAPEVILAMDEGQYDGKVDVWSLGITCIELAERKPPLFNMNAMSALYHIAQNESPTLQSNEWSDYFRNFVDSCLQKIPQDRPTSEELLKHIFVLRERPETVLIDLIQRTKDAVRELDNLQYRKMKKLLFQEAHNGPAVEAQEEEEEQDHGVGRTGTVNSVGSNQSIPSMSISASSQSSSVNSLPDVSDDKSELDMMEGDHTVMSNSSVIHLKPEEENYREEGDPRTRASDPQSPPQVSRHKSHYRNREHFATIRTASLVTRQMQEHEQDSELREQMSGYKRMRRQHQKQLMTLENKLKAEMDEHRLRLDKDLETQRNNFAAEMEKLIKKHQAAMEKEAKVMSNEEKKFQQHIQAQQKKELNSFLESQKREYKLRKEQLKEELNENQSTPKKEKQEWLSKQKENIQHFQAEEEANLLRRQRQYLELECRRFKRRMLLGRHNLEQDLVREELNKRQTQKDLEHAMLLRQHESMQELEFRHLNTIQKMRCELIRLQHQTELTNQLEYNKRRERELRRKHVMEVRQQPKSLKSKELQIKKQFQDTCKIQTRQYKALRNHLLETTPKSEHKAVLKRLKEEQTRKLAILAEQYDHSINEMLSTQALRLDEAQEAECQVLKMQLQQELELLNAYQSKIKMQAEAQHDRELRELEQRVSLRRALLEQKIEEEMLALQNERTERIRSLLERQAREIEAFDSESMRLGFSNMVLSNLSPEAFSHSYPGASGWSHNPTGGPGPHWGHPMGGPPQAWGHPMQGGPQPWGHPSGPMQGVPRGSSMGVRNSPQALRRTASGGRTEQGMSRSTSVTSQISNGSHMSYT
The assay is described as follows: Inhibition of TAO1 in human SKCO1 cells at 1 uM after 4 hrs using biotin labeled DIKAGNILLTEPGQVK probe by mass-spectrometric analysis relative to control. An outline of the steps: as §1

In general, inhibition refers to the drop in the measured response relative to a control, in per cent. For `C=CC(=O)Nc1ccccc1Oc1nc(Nc2cnn(CCOC)c2)ncc1Cl`, the inhibition in assay [1] was 33.1%; in assay [2], -6.3%; in assay [3] it was 28.6%; in assay [4], 1.2%; in assay [5], 6.7%; in assay [6], 15.1%. Also, the inhibition in assay [7] was -5.9%; in assay [8] it was 9.6%.

In the case of `COc1cc(O)c2c(c1)/C=C/C[C@H](O)[C@H](O)C(=O)/C=C\C[C@H](C)OC2=O`, the inhibition is 30% in assay [1]; 12.6% in assay [2]; 14.5% in assay [3]; -6.1% in assay [4]; -0.3% in assay [5]; 18.9% in assay [6]. The inhibition in assay [7] is -6.3%; in assay [8], 39.4%.

As to `C=CC(=O)Nc1ccccc1Nc1nc(Nc2ccc(N3CCN(C)CC3)cc2)ncc1Cl`, the inhibition is 18.7% in assay [1]; 8.5% in assay [2]; 47.6% in assay [3]; 14.6% in assay [4]; 40.7% in assay [5]; 23.8% in assay [6]. Moreover, the inhibition is -3.2% in assay [7] and 13.1% in assay [8].
